Values belong to the compound of their own block, whether it stands above or below them. The source made the active and inactive calls. The rule behind the calls is not given here.
Key:
[1] = molecular target: Vascular endothelial growth factor receptor 2 (Homo sapiens, UniProt P35968); experiment: Inhibition of GST-tagged recombinant human VEGFR2 expressed in Sf9 cells by radiometric assay; assay type: cell-based
Danio rerio [2] = organism: Danio rerio; experiment: Antiangiogenic activity in zebrafish embryo up to 24 hrs by GFP assay; assay type: functional, organism-based
Summary of the method: (§1)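 Embryos of transgenic Zebrafish line TG(fli1:EGFP)y1 were used; a fli-1 promoter drives GFP expression in the endothelium. Embryos were incubated with different compound concentrations, and angiogenesis was assessed by live fluorescence imaging. Data are the percentage of treated embryos showing inhibited angiogenesis.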

Danio rerio [3] = organism: Danio rerio; experiment: Antiangiogenic activity in zebrafish embryo at 20 uM up to 24 hrs by GFP assay; assay type: functional; summary of the method: as §1
Danio rerio [4] = organism: Danio rerio; experiment: Antiangiogenic activity in zebrafish embryo assessed as inhibition of intersegmental blood vessel growth at 10 uM up to 24 hrs by GFP assay; assay type: functional, organism-based; summary of the method: as §1
[5] = Antiproliferative activity against BAEC after 3 days by MTT assay; assay type: functional; conditions: Bos taurus, 72 h
Summary of the method: (§2)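 MTT dye-reduction assay: 3×10^3 BAE or 2×10^3 tumour cells in their own growth media were given serial dilutions of compound for 3 days at 37 °C, 5% CO2. MTT (5 mg/ml stock in PBS) was added for 4 h, and formazan was dissolved in 0.04 N HCl/2-propanol and read at 550 nm. IC50 is the concentration giving 50% survival; values are mean ± S.D. of at least three experiments in triplicate.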

BAEC [6] = experiment: Antiangiogenic activity in BAEC assessed as inhibition of capillary tube formation after 7 hrs by matrigel assay; assay type: functional; conditions: Bos taurus
Summary of the method: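 BAE cells (5×10^4 per well) in DMEM were seeded on Matrigel (about 10.5 mg/mL) that had polymerized at 37 °C for at least 30 min. Cells were given compound at several amounts and kept at 37 °C, 5% CO2 for 7 h. Cord/tube formation was viewed at 200×. Each concentration was run in duplicate and scored by two independent observers.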

[7] = Antiproliferative activity against human HT1080 cells after 3 days by MTT assay; assay type: functional, cell-based; conditions: HT-1080, 72 h; summary of the method: as §2
U2OS = experiment: Antiproliferative activity against human U2OS cells after 3 days by MTT assay; assay type: functional, cell-based; conditions: 72 h; summary of the method: as §2
HL-60 = experiment: Antiproliferative activity against human HL60 cells after 3 days by MTT assay; assay type: functional, cell-based; conditions: HL-60, 72 h; summary of the method: as §2
HT-29 = experiment: Antiproliferative activity against human HT-29 cells after 3 days by MTT assay; assay type: functional, cell-based; conditions: HT-29, 72 h; summary of the method: as §2
BAEC [8] = experiment: Antiangiogenic activity in BAEC assessed as inhibition of cell migration to extracellular matrix at 1 uM after 7 hrs by wound-healing assay; assay type: functional; conditions: Bos taurus
Summary of the method: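 Confluent BAEC monolayers were wounded with a pipette tip to give one 1 mm-wide acellular lane. After washing, cells received complete medium without or with compound. The same fields were photographed at 0 and 7 h. Regrowth into the cell-free area was expressed as % recovered area, mean ± SD, n = 3.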

Danio rerio [9] = organism: Danio rerio; experiment: Antiangiogenic activity in zebrafish embryo at 10 uM up to 24 hrs by GFP assay; assay type: functional; summary of the method: as §1
BAEC [10] = experiment: Induction of apoptosis in BAEC assessed as chromatin condensation at 0.5 to 1 uM after 14 hrs by Hoechst staining; assay type: functional; conditions: Bos taurus
Summary of the method: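 Subconfluent BAE cells on chamber slides were treated for 14 h with the indicated concentrations in complete medium. Cells were then PBS-washed, formalin-fixed and stained with Hoechst for 2 min. Nuclear morphology (chromatin condensation) was examined by fluorescence microscopy.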

Danio rerio [11] = organism: Danio rerio; experiment: Antiangiogenic activity in zebrafish embryo at 5 uM up to 24 hrs by GFP assay; assay type: functional; summary of the method: as §1
MDA-MB-231 = experiment: Antiproliferative activity against human MDA-MB-231 cells after 3 days by MTT assay; assay type: functional, cell-based; conditions: MDA-MB-231, 72 h; summary of the method: as §2
Danio rerio [12] = organism: Danio rerio; experiment: Toxicity in zebrafish embryo up to 24 hrs by GFP assay; assay type: organism-based; conditions: in vivo

Vascular endothelial growth factor receptor 2, sequence (P35968 whole entry): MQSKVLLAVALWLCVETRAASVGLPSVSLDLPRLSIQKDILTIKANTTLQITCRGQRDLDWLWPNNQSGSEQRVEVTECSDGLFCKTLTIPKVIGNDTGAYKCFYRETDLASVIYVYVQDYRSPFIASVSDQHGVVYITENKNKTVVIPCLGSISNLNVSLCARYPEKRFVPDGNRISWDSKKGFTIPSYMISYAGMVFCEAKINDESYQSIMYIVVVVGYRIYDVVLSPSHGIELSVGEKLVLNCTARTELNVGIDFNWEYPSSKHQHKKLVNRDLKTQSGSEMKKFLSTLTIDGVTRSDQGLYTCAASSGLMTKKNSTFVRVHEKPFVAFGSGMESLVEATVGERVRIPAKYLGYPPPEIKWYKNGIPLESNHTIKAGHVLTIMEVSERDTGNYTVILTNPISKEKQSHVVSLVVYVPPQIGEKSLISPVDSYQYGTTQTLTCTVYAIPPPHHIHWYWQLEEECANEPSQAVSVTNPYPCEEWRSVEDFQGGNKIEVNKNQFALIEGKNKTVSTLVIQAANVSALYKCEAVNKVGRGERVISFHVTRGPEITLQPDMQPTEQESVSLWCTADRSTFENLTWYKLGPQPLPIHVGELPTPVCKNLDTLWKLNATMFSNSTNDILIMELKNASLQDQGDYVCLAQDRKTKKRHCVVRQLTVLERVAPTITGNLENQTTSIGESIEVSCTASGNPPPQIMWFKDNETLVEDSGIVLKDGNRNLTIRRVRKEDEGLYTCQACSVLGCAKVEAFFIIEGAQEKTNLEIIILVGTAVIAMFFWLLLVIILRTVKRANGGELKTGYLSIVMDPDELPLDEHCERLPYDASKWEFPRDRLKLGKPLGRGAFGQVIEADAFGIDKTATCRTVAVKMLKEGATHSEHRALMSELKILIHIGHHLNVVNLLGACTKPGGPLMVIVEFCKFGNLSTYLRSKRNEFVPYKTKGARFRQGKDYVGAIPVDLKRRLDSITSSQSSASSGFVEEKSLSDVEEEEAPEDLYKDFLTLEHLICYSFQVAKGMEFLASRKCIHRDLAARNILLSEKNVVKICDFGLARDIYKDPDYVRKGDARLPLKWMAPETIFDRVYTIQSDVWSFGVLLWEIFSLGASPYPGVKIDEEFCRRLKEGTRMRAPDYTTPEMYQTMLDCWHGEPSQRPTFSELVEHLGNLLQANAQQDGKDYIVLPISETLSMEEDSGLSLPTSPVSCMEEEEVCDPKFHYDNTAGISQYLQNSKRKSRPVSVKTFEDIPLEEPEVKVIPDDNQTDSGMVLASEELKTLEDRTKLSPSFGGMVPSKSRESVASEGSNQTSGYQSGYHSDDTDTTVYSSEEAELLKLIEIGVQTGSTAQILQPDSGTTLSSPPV

IC50 [1]: 51.2 nM
SMILES: CCS(=O)(=O)c1ccc(OC)c(Nc2ncc(-c3cc(-c4cccnc4)cc(-c4ccccn4)c3)o2)c1

IC50 [1]: 170 nM
SMILES: CCS(=O)(=O)c1ccc(OC)c(Nc2ncc(-c3cc(-c4cccnc4)cc(-c4cccnc4)c3)o2)c1

IC50 [1]: 15.1 nM
IC50 (U2OS): 2030 nM
IC50 (HL-60): 17800 nM
IC50 (HT-29): 15200 nM
IC50 (MDA-MB-231): 3990 nM
SMILES: CCS(=O)(=O)c1ccc(OC)c(Nc2ncc(-c3cc(-c4ccccn4)cc(-c4ccccn4)c3)o2)c1
inhibition (Danio rerio [2]): Dose-dependent effect
inhibition (INH) (Danio rerio [3]): 87%
inhibition (Danio rerio [4]): Active
IC50 [5]: 370 nM
inhibition (BAEC [6]): Dose-dependent effect
IC50 [7]: 2430 nM
inhibition (BAEC [8]): Active
inhibition (INH) (Danio rerio [9]): 53%
Activity (BAEC [10]): Active
inhibition (INH) (Danio rerio [11]): 7%
Activity (Danio rerio [12]): Non-toxic

IC50 [1]: 202 nM
SMILES: CCS(=O)(=O)c1ccc(OC)c(Nc2ncc(-c3cc(Br)cc(-c4ccccn4)c3)o2)c1

— ChEMBL document CHEMBL3108731, “A development of chimeric VEGFR2 TK inhibitor based on two ligand conformers from PDB: 1Y6A complex--medicinal chemistry consequences of a TKs analysis” (Eur J Med Chem, 2014)
